Measurements reported in ChEMBL document CHEMBL1131375, “2-amino-4H-3,1-benzoxazin-4-ones as inhibitors of C1r serine protease” (J Med Chem, 1998).

What was measured:
[1] = target: T1, Complement C1r subcomponent (Homo sapiens, UniProt P00736)
T1 sequence (P00736 whole entry): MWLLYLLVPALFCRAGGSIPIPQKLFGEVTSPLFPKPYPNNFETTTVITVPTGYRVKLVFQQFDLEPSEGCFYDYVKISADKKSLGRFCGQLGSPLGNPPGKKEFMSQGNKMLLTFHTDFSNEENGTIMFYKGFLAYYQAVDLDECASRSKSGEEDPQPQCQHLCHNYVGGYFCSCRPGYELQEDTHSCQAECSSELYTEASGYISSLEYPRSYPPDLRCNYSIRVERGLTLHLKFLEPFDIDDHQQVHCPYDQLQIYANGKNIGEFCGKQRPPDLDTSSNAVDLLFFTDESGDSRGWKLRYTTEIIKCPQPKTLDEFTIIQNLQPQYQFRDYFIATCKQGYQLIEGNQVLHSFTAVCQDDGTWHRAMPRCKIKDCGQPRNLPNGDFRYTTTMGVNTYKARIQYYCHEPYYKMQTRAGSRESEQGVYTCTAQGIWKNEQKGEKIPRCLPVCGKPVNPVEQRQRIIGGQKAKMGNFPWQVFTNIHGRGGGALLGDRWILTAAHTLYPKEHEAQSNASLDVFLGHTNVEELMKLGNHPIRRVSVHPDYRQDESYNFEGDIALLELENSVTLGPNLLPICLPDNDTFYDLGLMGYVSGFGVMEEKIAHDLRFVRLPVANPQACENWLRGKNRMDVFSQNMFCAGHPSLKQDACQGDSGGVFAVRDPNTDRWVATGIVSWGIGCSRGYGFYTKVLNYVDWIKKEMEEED

[2] = target: T1, Complement C1r subcomponent; test: 50% inhibition of human C1r serine protease after 60 mins using Cbz-Gly-Arg-S-Bzl as substrate
How it was run: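 Compound (DMSO) preincubated 60 min at room temperature in 150 mM Tris pH 7.5, then substrate (1.5 mM stock Cbz-Gly-Arg-S-Bzl in DMSO/H2O 3:7), DTNB (0.75 mM stock) and purified human C1r (20 μg/mL stock, 10 mM Tris pH 7.4) added. Read kinetically at 405 nm after 30 s; no-enzyme background wells; triplicates per concentration; IC50 reported.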

[3] = target: T2, Serine protease 1 (Bos taurus, UniProt P00760); test: Concentration of compound required to inhibit 50% trypsin derived from bovine pancreas
T2 sequence (P00760 whole entry): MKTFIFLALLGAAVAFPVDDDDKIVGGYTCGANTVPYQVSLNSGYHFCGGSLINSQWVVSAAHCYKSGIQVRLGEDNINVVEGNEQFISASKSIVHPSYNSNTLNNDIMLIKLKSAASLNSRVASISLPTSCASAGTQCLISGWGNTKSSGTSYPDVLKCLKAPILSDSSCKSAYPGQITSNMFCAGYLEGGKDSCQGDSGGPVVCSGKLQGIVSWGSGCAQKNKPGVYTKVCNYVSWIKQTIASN
How it was run: (§1)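 Bovine pancreatic trypsin (1.25 μg) with casein 0.5 mg/mL, 20 mM dithiothreitol, 50 mM Tris-HCl pH 7.4, at various inhibitor concentrations; 60 min, 25 °C caseinolysis, colorimetric development, absorbance 595 nm. IC50 from percent inhibition versus log [inhibitor]; mean of two to four determinations, ranges within 20%.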

[4] = The compound was examined in a functional assay using erythrocyte hemolysis as a functional end point of complement inhibition.; set-up: species or system Ovis aries; concentration or dose not given beside the values
How it was run: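 Compound added to standardized antibody-sensitized sheep erythrocyte suspension (commercial complement kit), incubated 60 min at 25 °C, centrifuged; supernatant absorbance read at 405 nm. Expressed as percent of control at 200 μM.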

[5] = target: T2, Serine protease 1; test: The compound was evaluated to inhibit trypsin and is expressed in IC50 (The concentration required to inhibit 50% of the enzyme).
How it was run: as §1

Q: Which IC50 [1] does the source give for `O=c1oc(NCCc2ccccc2I)nc2ccccc12` here?
A: > 62.5 µM

Q: Which IC50 [2] does the source give for `O=c1oc(Nc2ccccc2Cl)nc2ccccc12` here?
A: 8 µM

Q: Which IC50 [3] does the source give for `O=c1oc(Nc2ccccc2I)nc2cc([N+](=O)[O-])ccc12` here?
A: > 100 µM

Q: And the IC50 [1]?
A: 0.8 µM

Q: And the IC50 [2]?
A: 7.8 µM

Q: And the “Hemolysis (% of control)” value [4]?
A: 126%

Q: Which IC50 [1] does the source give for `COc1cc2nc(Nc3ccccc3I)oc(=O)c2cc1OC` here?
A: 47 µM

Q: What about the IC50 [2] of the same molecule?
A: 47 µM

Q: For `Cc1ccc2c(=O)oc(Nc3ccccc3Cl)nc2c1`, which IC50 [2] is on record?
A: 0.9 µM

Q: For `O=c1oc(Nc2ccccc2I)nc2ccc(Cl)cc12`, which IC50 [2] is on record?
A: > 62.5 µM

Q: Which IC50 [3] does the source give for `Cc1ccc2c(=O)oc(Nc3ccccc3I)nc2c1` here?
A: > 100 µM

Q: What about the IC50 [2] of the same molecule?
A: 1.5 µM

Q: What about the “Hemolysis (% of control)” value [4] of the same molecule?
A: 114%

Q: Which IC50 [1] does the source give for `O=c1oc(Nc2c(Cl)cccc2Cl)nc2ccccc12` here?
A: 0.9 µM

Q: What about the IC50 [2] of the same molecule?
A: 0.9 µM

Q: With `O=c1oc(Nc2ccccc2OC(F)(F)F)nc2ccccc12` as the molecule, how does the IC50 [2] read?
A: > 62.5 µM

Q: With `CN(C)c1ccc2c(=O)oc(Nc3ccccc3I)nc2c1` as the molecule, how does the IC50 [1] read?
A: > 62.5 µM

Q: For `COc1ccc2c(=O)oc(Nc3ccccc3I)nc2c1`, which IC50 [1] is on record?
A: > 62.5 µM

Q: Which IC50 [3] does the source give for `O=c1oc(Nc2ccccc2I)nc2cc(C(F)(F)F)ccc12` here?
A: > 100 µM

Q: And the IC50 [2]?
A: 4 µM

Q: What about the “Hemolysis (% of control)” value [4] of the same molecule?
A: 146%

Q: For `Cc1ccc2nc(Nc3ccccc3I)oc(=O)c2c1`, which IC50 [1] is on record?
A: > 62.5 µM

Q: Which results are given for `O=c1oc(-c2ccccc2I)nc2ccccc12`?
A: IC50 [3]: 15.3 µM; Hemolysis (% of control) [4]: 61%

Q: Which IC50 [1] does the source give for `O=c1oc(Nc2ccccc2I)nc2cc(C3CCCCC3)ccc12` here?
A: > 62.5 µM

Q: For `CC(C)c1ccc2c(=O)oc(Nc3ccccc3I)nc2c1`, which IC50 [1] is on record?
A: > 62.5 µM

Q: Which IC50 [2] does the source give for `Cc1ccccc1Nc1nc2ccccc2c(=O)o1` here?
A: 38 µM

Q: With `O=c1oc(Nc2ccccc2I)nc2cc(Cl)ccc12` as the molecule, how does the IC50 [2] read?
A: 0.9 µM

Q: What does the source list for `O=c1oc(Nc2ccccc2I)nc2cc(F)ccc12`?
A: IC50 [3]: > 100 µM; IC50 [1]: 1.7 µM; IC50 [2]: 2.8 µM

Q: For `O=c1oc(Nc2c(Cl)cccc2Cl)nc2cc(C(F)(F)F)ccc12`, which IC50 [3] is on record?
A: 87.1 µM

Q: And the IC50 [1]?
A: 1.5 µM

Q: What about the IC50 [2] of the same molecule?
A: 4.2 µM

Q: And the “Hemolysis (% of control)” value [4]?
A: 120%

Q: Which IC50 [2] does the source give for `O=c1oc(Nc2ccccc2Cl)nc2cc([N+](=O)[O-])ccc12` here?
A: > 62.5 µM

Q: With `O=c1oc(Nc2ccccc2I)nc2cc(Cl)c(Cl)cc12` as the molecule, how does the IC50 [2] read?
A: > 62.5 µM

Q: Which IC50 [2] does the source give for `O=c1oc(Nc2c(Cl)cccc2Cl)nc2cc(Cl)ccc12` here?
A: 0.9 µM

Q: Which IC50 [1] does the source give for `CNc1nc2ccccc2c(=O)o1` here?
A: > 62.5 µM

Q: With `O=c1oc(Nc2ccccc2I)nc2cc(F)c(F)cc12` as the molecule, how does the IC50 [2] read?
A: > 62.5 µM

Q: Which IC50 [1] does the source give for `Cc1cccc2nc(NC(C)C)oc(=O)c12` here?
A: > 62.5 µM

Q: Which IC50 [2] does the source give for `COc1ccc2nc(Nc3ccccc3I)oc(=O)c2c1` here?
A: > 62.5 µM

Q: For `CN(c1nc2ccccc2c(=O)o1)c1ccccc1I`, which IC50 [3] is on record?
A: 4.5 µM

Q: And the IC50 [2]?
A: 16.6 µM

Q: What about the “Hemolysis (% of control)” value [4] of the same molecule?
A: 72%

Q: For `O=c1oc(Nc2ccccc2I)nc2cc3ccccc3cc12`, which IC50 [1] is on record?
A: 0.2 µM

Q: And the IC50 [2]?
A: 16.6 µM

Q: With `O=c1oc(NCc2ccccc2I)nc2ccccc12` as the molecule, how does the IC50 [1] read?
A: > 62.6 µM

Q: For `Nc1nc2ccccc2c(=O)o1`, which IC50 [1] is on record?
A: > 62.5 µM

Q: Which IC50 [1] does the source give for `Cc1cccc(C)c1Nc1nc2ccccc2c(=O)o1` here?
A: > 62.5 µM

Q: With `O=c1oc(Nc2ccccc2Cl)nc2cc(Cl)c(Cl)cc12` as the molecule, how does the IC50 [2] read?
A: > 62.5 µM

Q: Which IC50 [1] does the source give for `O=c1oc(Nc2ccccc2I)nc2cc(Cl)cc(Cl)c12` here?
A: > 62.5 µM

Q: Which IC50 [3] does the source give for `O=c1oc(Nc2ccccc2Br)nc2ccccc12` here?
A: > 100 µM

Q: What about the IC50 [2] of the same molecule?
A: 15.2 µM

Q: Which IC50 [3] does the source give for `O=c1oc(Nc2ccccc2Cl)nc2cc(Cl)ccc12` here?
A: > 100 µM

Q: What about the IC50 [1] of the same molecule?
A: 0.8 µM

Q: What about the IC50 [2] of the same molecule?
A: 0.8 µM

Q: What about the “Hemolysis (% of control)” value [4] of the same molecule?
A: 138%

Q: What does the source list for `O=c1oc(Nc2cc(Cl)ccc2Cl)nc2ccccc12`?
A: IC50 [3]: > 100 µM; IC50 [1]: 2 µM; IC50 [2]: 2 µM; Hemolysis (% of control) [4]: 131%

Q: For `CSc1ccccc1Nc1nc2ccccc2c(=O)o1`, which IC50 [1] is on record?
A: > 62.5 µM

Q: Which IC50 [1] does the source give for `CCN(c1nc2ccccc2c(=O)o1)c1ccccc1I` here?
A: > 62.5 µM

Q: For `Cc1cccc2nc(Nc3ccccc3I)oc(=O)c12`, which IC50 [1] is on record?
A: > 62.5 µM

Q: For `O=c1oc(Nc2ccccc2I)nc2ccccc12`, which IC50 [2] is on record?
A: 14.7 µM

Q: For `O=c1oc(Nc2ccccc2I)nc2cccc(Cl)c12`, which IC50 [2] is on record?
A: > 62.5 µM

Q: With `N=C(N)c1ccc2cc(OC(=O)c3ccc(N=C(N)N)cc3)ccc2c1` [NAFAMOSTAT] as the molecule, how does the IC50 [5] read?
A: 17 nM
